# What was measured:
# CAL-27 [1] = assay: Potentiation of 0.316 uM cisplatin-induced cytotoxicity against human CAL27 cells assessed as decrease in cell viability by measuring combination index at 900 uM preincubated for 48 hrs followed by cisplatin treatment measured after 72 hrs by MTT assay; format: functional; conditions: in the assay text read “at 900 nM” for “at 900 uM”
# Method in brief: (§1)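 Cal27 and cisplatin-resistant Cal27CisR cells were preincubated with the HDAC inhibitor for 48 h, then given cisplatin in combination. Viability was read by MTT after 72 h. The combination index was computed by the Chou–Talalay method: CI > 1 is antagonism, CI = 1 is additive, and CI < 0.9 is synergism. Points with fraction affected below 0.20 were flagged.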
# CAL-27 [2] = assay: Potentiation of 0.5 uM cisplatin-induced cytotoxicity against human CAL27 cells assessed as decrease in cell viability by measuring combination index at 1000 uM preincubated for 48 hrs followed by cisplatin treatment measured after 72 hrs by MTT assay; format: functional; method in brief: as §1
# CAL-27 [3] = assay: Potentiation of 0.5 uM cisplatin-induced cytotoxicity against human CAL27 cells assessed as decrease in cell viability by measuring combination index at 2000 uM preincubated for 48 hrs followed by cisplatin treatment measured after 72 hrs by MTT assay; format: functional; method in brief: as §1
# CAL-27 [4] = assay: Potentiation of 1 uM cisplatin-induced cytotoxicity against human CAL27 cells assessed as decrease in cell viability by measuring combination index at 1500 uM preincubated for 48 hrs followed by cisplatin treatment measured after 72 hrs by MTT assay; format: functional; conditions: in the assay text read “at 1500 nM” for “at 1500 uM”; method in brief: as §1
# CAL-27 [5] = assay: Potentiation of 2 uM cisplatin-induced cytotoxicity against human CAL27 cells assessed as decrease in cell viability by measuring combination index at 2000 uM preincubated for 48 hrs followed by cisplatin treatment measured after 72 hrs by MTT assay; format: functional; conditions: in the assay text read “at 2000 nM” for “at 2000 uM”
# Method in brief: (§2)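 HDAC inhibitor was added 48 h before cisplatin, then cells were exposed to cisplatin for 72 h and viability was read by MTT assay. Combination index was computed by the Chou–Talalay method: CI > 1 is antagonism, CI = 1 additive, CI < 0.9 synergism. Points with fraction affected below 0.20 were flagged.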
# CAL-27 [6] = assay: Potentiation of 5 uM cisplatin-induced cytotoxicity against human CAL27 cells assessed as decrease in cell viability by measuring combination index at 900 uM preincubated for 48 hrs followed by cisplatin treatment measured after 72 hrs by MTT assay; format: functional; conditions: in the assay text read “at 900 nM” for “at 900 uM”; method in brief: as §2
# CAL-27 [7] = assay: Potentiation of 5 uM cisplatin-induced cytotoxicity against human CAL27 cells assessed as decrease in cell viability by measuring combination index at 1000 uM preincubated for 48 hrs followed by cisplatin treatment measured after 72 hrs by MTT assay; format: functional; conditions: in the assay text read “at 1000 nM” for “at 1000 uM”; method in brief: as §2
# CAL-27 [8] = assay: Potentiation of 5 uM cisplatin-induced cytotoxicity against human CAL27 cells assessed as decrease in cell viability by measuring combination index at 2000 uM preincubated for 48 hrs followed by cisplatin treatment measured after 72 hrs by MTT assay; format: functional; conditions: in the assay text read “at 2000 nM” for “at 2000 uM”; method in brief: as §2
# [9] = target: T1, Histone deacetylase 1/6 (Homo sapiens) (UniProt Q13547+Q9UBN7); assay: Inhibition of HDAC1/HDAC6 in human Cal27CisR cells assessed as potentiation of 1 uM cisplatin-induced cytotoxicity by measuring combination index at 1000 uM preincubated for 48 hrs followed by cisplatin treatment measured after 72 hrs by MTT assay; format: cell-based
# T1 sequence (Q13547 whole entry, looked up): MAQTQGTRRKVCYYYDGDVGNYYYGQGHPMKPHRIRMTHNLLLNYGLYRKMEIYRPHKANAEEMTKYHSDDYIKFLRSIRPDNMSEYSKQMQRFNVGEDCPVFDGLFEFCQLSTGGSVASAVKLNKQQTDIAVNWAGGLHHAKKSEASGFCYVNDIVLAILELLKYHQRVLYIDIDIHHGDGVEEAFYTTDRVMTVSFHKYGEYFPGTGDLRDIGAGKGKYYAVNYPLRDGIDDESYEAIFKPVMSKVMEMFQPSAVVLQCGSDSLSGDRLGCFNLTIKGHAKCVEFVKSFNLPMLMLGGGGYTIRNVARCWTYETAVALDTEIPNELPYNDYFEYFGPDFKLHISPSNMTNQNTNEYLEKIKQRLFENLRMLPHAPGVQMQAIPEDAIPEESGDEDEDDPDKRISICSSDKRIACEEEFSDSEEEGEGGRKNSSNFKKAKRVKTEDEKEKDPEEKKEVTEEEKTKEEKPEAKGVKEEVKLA
# T1 sequence (Q9UBN7 whole entry, looked up): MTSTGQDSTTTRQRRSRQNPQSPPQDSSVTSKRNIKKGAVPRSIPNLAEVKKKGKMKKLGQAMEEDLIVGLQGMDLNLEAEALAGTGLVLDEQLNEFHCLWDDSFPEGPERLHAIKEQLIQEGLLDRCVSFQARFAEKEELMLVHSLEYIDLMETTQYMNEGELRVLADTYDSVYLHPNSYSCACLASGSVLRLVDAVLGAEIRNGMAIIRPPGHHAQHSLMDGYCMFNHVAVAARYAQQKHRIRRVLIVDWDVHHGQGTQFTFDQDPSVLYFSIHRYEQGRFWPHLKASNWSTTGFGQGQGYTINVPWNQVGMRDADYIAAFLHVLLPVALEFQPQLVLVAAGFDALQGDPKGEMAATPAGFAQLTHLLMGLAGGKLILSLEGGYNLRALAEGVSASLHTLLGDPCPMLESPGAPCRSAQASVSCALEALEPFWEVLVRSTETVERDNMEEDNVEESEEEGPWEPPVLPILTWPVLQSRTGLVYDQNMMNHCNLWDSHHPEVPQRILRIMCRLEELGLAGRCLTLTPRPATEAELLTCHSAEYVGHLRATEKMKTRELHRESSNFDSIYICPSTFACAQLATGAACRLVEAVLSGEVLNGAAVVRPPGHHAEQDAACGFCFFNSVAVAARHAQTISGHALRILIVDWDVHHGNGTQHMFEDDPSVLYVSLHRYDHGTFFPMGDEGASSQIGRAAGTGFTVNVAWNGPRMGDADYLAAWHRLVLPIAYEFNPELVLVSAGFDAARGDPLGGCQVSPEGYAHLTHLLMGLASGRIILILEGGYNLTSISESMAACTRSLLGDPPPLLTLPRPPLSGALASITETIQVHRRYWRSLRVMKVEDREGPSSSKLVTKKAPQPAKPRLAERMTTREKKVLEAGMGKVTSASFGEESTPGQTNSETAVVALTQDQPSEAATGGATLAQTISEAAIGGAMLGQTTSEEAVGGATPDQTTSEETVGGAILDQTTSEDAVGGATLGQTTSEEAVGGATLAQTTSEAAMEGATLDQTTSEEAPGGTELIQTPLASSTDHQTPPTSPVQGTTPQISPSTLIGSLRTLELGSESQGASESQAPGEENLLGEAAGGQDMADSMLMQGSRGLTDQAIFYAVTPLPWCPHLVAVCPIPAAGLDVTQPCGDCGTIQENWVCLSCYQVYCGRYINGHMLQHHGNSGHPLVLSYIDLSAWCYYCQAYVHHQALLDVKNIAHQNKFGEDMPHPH
# Method in brief: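 Cal27CisR cells preincubated 48 h with the HDAC inhibitor, then exposed to cisplatin for 72 h. Viability read by MTT. Combination index calculated by the Chou–Talalay method: CI > 1 antagonism, CI = 1 additive, CI < 0.9 synergism. Points with fraction affected below 0.20 are flagged. Values are the mean of three experiments.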
# [10] = target: T1, Histone deacetylase 1/6 (Homo sapiens); assay: Inhibition of HDAC1/HDAC6 in human Cal27CisR cells assessed as potentiation of 5 uM cisplatin-induced cytotoxicity by measuring combination index at 1000 uM preincubated for 48 hrs followed by cisplatin treatment measured after 72 hrs by MTT assay; format: cell-based; method in brief: as §1
# [11] = target: T1, Histone deacetylase 1/6 (Homo sapiens); assay: Inhibition of HDAC1/HDAC6 in human Cal27CisR cells assessed as potentiation of 5 uM cisplatin-induced cytotoxicity by measuring combination index at 1500 uM preincubated for 48 hrs followed by cisplatin treatment measured after 72 hrs by MTT assay; format: cell-based; method in brief: as §1
# [12] = target: T1, Histone deacetylase 1/6 (Homo sapiens); assay: Inhibition of HDAC1/HDAC6 in human Cal27CisR cells assessed as potentiation of 5 uM cisplatin-induced cytotoxicity by measuring combination index at 2000 uM preincubated for 48 hrs followed by cisplatin treatment measured after 72 hrs by MTT assay; format: cell-based; method in brief: as §1
# [13] = target: T1, Histone deacetylase 1/6 (Homo sapiens); assay: Inhibition of HDAC1/HDAC6 in human Cal27CisR cells assessed as potentiation of 20 uM cisplatin-induced cytotoxicity by measuring combination index at 900 nM preincubated for 48 hrs followed by cisplatin treatment measured after 72 hrs by MTT assay
# [14] = target: T1, Histone deacetylase 1/6 (Homo sapiens); assay: Inhibition of HDAC1/HDAC6 in human Cal27CisR cells assessed as potentiation of 10 uM cisplatin-induced cytotoxicity by measuring combination index at 1500 nM preincubated for 48 hrs followed by cisplatin treatment measured after 72 hrs by MTT assay
# [15] = target: T1, Histone deacetylase 1/6 (Homo sapiens); assay: Inhibition of HDAC1/HDAC6 in human Cal27CisR cells assessed as potentiation of 20 uM cisplatin-induced cytotoxicity by measuring combination index at 1000 nM preincubated for 48 hrs followed by cisplatin treatment measured after 72 hrs by MTT assay
# [16] = target: T1, Histone deacetylase 1/6 (Homo sapiens); assay: Inhibition of HDAC1/HDAC6 in human Cal27CisR cells assessed as potentiation of 3.16 uM cisplatin-induced cytotoxicity by measuring combination index at 1000 nM preincubated for 48 hrs followed by cisplatin treatment measured after 72 hrs by MTT assay
# CAL-27 [17] = assay: Potentiation of 0.316 uM cisplatin-induced cytotoxicity against human CAL27 cells assessed as decrease in cell viability by measuring combination index at 700 nM preincubated for 48 hrs followed by cisplatin treatment measured after 72 hrs by MTT assay
# CAL-27 [18] = assay: Potentiation of 0.316 uM cisplatin-induced cytotoxicity against human CAL27 cells assessed as decrease in cell viability by measuring combination index at 500 nM preincubated for 48 hrs followed by cisplatin treatment measured after 72 hrs by MTT assay
# CAL-27 [19] = assay: Potentiation of 2 uM cisplatin-induced cytotoxicity against human CAL27 cells assessed as decrease in cell viability by measuring combination index at 100 uM preincubated for 48 hrs followed by cisplatin treatment measured after 72 hrs by MTT assay; format: functional; conditions: in the assay text read “at 100 nM” for “at 100 uM”; method in brief: as §2
# CAL-27 [20] = assay: Potentiation of cisplatin-induced apoptosis in human CAL27 cells at 0.5 uM preincubated for 48 hrs followed by cisplatin treatment for 6 hrs measured after 24 hrs by propidium iodide dye-based flow cytometry (reference value: 21.8%); format: functional
compound,measurement,setting,value
COc1cc(NC(=O)NOCCCCCC(=O)NO)c2ncccc2c1,CI,CAL-27 [1],0.77
same,CI,CAL-27 [2],0.67
same,CI,CAL-27 [3],0.86
same,CI,CAL-27 [4],0.64
same,CI,CAL-27 [5],0.7
same,CI,CAL-27 [6],0.37
same,CI,CAL-27 [7],0.4
same,CI,CAL-27 [8],0.66
same,CI,[9],0.85
same,CI,[10],0.43
same,CI,[11],0.47
same,CI,[12],0.59
same,CI,[13],0.49
same,CI,[14],0.51
same,CI,[15],0.48
same,CI,[16],0.63
same,CI,CAL-27 [17],<0.2
COc1cc(NC(=O)NOCCCCCC(=O)NO)c2nccc(C)c2c1,CI,CAL-27 [18],<0.2
COc1cc(NC(=O)NOCCCCCC(=O)NO)c2nc(OC)cc(C)c2c1,CI,CAL-27 [19],0.31
same,Activity,CAL-27 [20],33.3%
